Assay outcomes (PubChem)
Sampled rows, rich in hits. Any-hit rate of the full collection: about 2.5%.
PG9 Ab binder: small molecules binding HIV-1 gp120 antibody PG9; TR-FRET gp120-PG9 antibody binding; inhibition, % at 6.7 µM; actives 0.43% (n = 360,000); AID 624416; in the data active means inhibition above about 8.5%
Rev-erbA mod: Rev-erb alpha (human) modulation; P20393; Rev-erbα–FITC-DNA binding, fluorescence polarization, 90 min; activity, % at 10 µM; actives 0.79% (n = 370,000);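 active means activity above about 14%, limit read from the data; passing the limit was not always enough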
MC4R ag barr: agonists of human melanocortin 4 receptor (MC4R) beta-arrestin; P32245; U2OS MC4R beta-arrestin complementation, luminescence; percent of melanotan II response, DMSO zero; activation, % at 8.9 µM; actives 0.98% (n = 360,000);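 active means activation above a per-plate cutoff, the mean activation of sample wells on that plate plus 3 SD, cut at about 8% in these data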
Target sequence (P32245 whole entry, looked up): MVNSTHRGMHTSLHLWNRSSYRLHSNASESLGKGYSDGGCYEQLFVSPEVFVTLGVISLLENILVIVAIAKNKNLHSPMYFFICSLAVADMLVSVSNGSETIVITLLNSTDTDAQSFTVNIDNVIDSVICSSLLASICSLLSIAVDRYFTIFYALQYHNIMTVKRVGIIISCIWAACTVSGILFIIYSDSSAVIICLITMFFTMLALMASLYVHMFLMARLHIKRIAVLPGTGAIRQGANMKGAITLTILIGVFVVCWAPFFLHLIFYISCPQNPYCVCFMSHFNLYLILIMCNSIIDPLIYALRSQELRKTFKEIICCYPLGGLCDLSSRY
NTR1 agonist: NTR1 (human) agonism | P30989 | NTR1-U2OS beta-arrestin-GFP spot imaging, agonist mode | actives 0.17% (n = 330,000) | activation, % at 20 µM;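 active means activation at or above 40% of the spot to cytoplasm intensity ratio, with at least 20 cells analyzed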
MC4R antagonist: antagonists of human melanocortin 4 receptor (MC4R) | inhibition, % at 6.5 µM | AID 540295 | P32245 | actives 0.48% (n = 360,000) | MC4R-expressing cells, MTII-stimulated cAMP, LANCE TR-FRET;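 active means inhibition above its plate's cutoff, the mean of tested wells on that plate plus 3 SD, cut at about 29% in these data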
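Assay system: human MC4R-expressing U2OS cells; reagent: Melanotan II stimulation of cells; dosing: 6.5 µM single dose; timing: compound 30 min, challenge 1 h, detection 1 h; signal: TR-FRET cAMP assay; replicates: one well per compound, no replicates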
Numbers stand for hits; n = inactive; x = no result shown.

SMILES | PG9 Ab binder | Rev-erbA mod | MC4R ag barr | NTR1 agonist | MC4R antagonist
Cc1cc(NCCCN(C)C)n2c(nc3ccccc32)c1C#N | n | n | n | n | n
CC(C)Oc1ccc(CNC(=O)CC(c2ccccc2)c2cc(Cl)ccc2O)cc1 (stereo unspecified) | n | n | 9.3 | 51.2 | n
CN(C)CCC(=O)c1ccc2c(c1)OCO2 | n | n | n | n | 33.4
Cc1ccc(NC(=S)Nc2cc(-c3ccccc3)[nH]n2)cc1Cl | n | n | 8.9 | n | n
CS(=O)(=O)c1ccc2sc(NC(=O)c3cc4ccccc4o3)nc2c1 | n | n | n | n | n
CCOC(=O)c1sc(NC(=O)CSc2nnnn2-c2ccccc2)nc1C | n | n | n | n | n
COc1ccc(S[C@]2(C(=O)N(C)C)CC(=O)N(S(=O)(=O)c3ccc(F)cc3)[C@@H]2c2ccc(OC)cc2)cc1 | x | n | x | x | x
O=c1c2c(-c3ccccc3)csc2nc2c3ccccc3c(NCCN3CCOCC3)nn12 | n | n | 9.3 | x | n
O=C1C2C(C(=O)N1/N=C/c1ccc([N+](=O)[O-])o1)C1C=CC2C12CC2 (stereo unspecified) | n | n | n | n | n
N/C(Cc1ccc(Cl)c(Cl)c1)=N\OC(=O)c1cccs1 | n | n | 8.6 | n | n
Cc1csc(NC(=O)c2ccc(COc3ccccc3F)o2)n1 | x | n | x | x | x
Cc1ccc2nsnc2c1NC(=O)CCl | n | n | n | n | n
c1ccc2c(c1)[nH]c1c3ccccc3sc21 | n | n | 8.3 | n | n
O=C(CSc1nnc(NC(=O)c2ccccc2Cl)s1)Nc1ccc2c(c1)oc1ccccc12 | n | n | x | 51.0 | x
Cc1nn(Cc2ccc(Cl)cc2)c(=O)n1N(C)c1ncc(C(F)(F)F)cc1Cl | n | n | 9.2 | n | n
CCOC(=O)c1cnc2ccc(OCC)cc2c1N1CCN(c2ccccc2OC)CC1 | x | x | n | n | 32.1
CCOC(=O)c1[nH]c(C)c(C(=O)OCC(=O)N(C)C2CCS(=O)(=O)C2)c1C (stereo unspecified) | n | n | 8.3 | n | n
O=c1[nH]cnc2nn(C3OC(CO)C(O)C3O)nc12 (stereo unspecified) | n | n | x | x | x
O=C(OCC#CCSc1nnc(-c2cccc3ccccc23)o1)c1ccsc1 | x | n | x | x | x
Cc1cc(C)cc(NC(=S)N2CCC(c3nc4ccccc4s3)CC2)c1 | n | n | 8.5 | n | n
CCOC(=O)[C@]12CCCCC/C=C\1N(Cc1ccc(OC)cc1)C(=O)[C@H]2CC(=O)NCc1cccs1 | x | n | x | x | x
CC(C)(C)OC(=O)NCc1ccc(CNC(=O)c2[nH]cnc2C(=O)Nc2ccccc2F)cc1 | n | n | 9.3 | x | n
CC(C)(C)NC(=O)CSc1nc(-c2ccccc2)c(-c2ccccc2)[nH]1 | n | n | 8.8 | n | n
O=C(NCCc1ccc(Cl)cc1)c1ccc2c(c1)ncn2C1CCCCC1 | x | n | x | x | x
Cc1ccc(-n2nnnc2-c2nc3ccccc3s2)cc1 | n | n | 8.7 | n | n
SMILES | PG9 Ab binder | Rev-erbA mod | MC4R ag barr | NTR1 agonist | MC4R antagonist
O=C(/C=C/c1ccccc1O)c1ccco1 | n | n | n | n | n
COC(=O)[C@]12C[C@H](CC(=O)NCc3cccc(C(F)(F)F)c3)C(=O)N(CCC3=CCCCC3)C1=C[C@H](COCc1ccccc1)O[C@@H]2C | n | n | x | x | x
COc1ccc(OCCn2c(C)c(/C=N/n3cnnc3)c3ccccc32)cc1 | x | x | n | n | n
CCc1nc2c(c(=O)c3ccccc3n2C)c(=O)n1CCc1ccc(OC)cc1 | x | x | x | n | x
CS(=O)(=O)N1CCN(c2nnc(-c3ccccc3)c3ccccc23)CC1 | n | n | n | n | n
O=C(NCc1ccc(Cl)cc1)c1ccc(S(=O)(=O)N2CCCCC2)cc1 | n | n | 9.4 | n | n
CCC(CO)Nc1cccc2c1S(=O)(=O)N(Cc1cn(Cc3ccc(Cl)cc3)nn1)Cc1ccccc1O2 (stereo unspecified) | x | n | x | x | x
Oc1ccc(Oc2ccc3c(C(F)(F)F)cc(C(F)(F)F)nc3n2)cc1 | n | n | 14.7 | n | n
O=C(Nc1nccs1)c1sc2ccccc2c1Cl | n | n | n | n | n
CC1(C)CC(=O)C=C(Nc2ccccc2NC(=O)c2cc(F)ccc2F)C1 | x | n | x | x | x
O=C(O)c1ccccc1OC(C(=O)Nc1cc(Cl)cc(Cl)c1)c1ccccc1 (stereo unspecified) | n | n | 9.3 | n | n
COc1ccc(C(CNC(=O)CSc2ccccc2F)N2CCOCC2)cc1 (stereo unspecified) | n | n | n | n | n
COC(=O)[C@@H](C)NC(=O)C(Cc1ccc2c(c1)OCO2)NC(C)=O (stereo partly specified) | x | n | x | x | x
Cc1cccc(-c2cccc3c4c([nH]c23)[C@@H]2C[C@H](N(C)C(=O)C3CCCCC3)[C@H]([C@H](C)O)CN2CC4)c1 | x | n | x | x | x
Cc1ccc(Cl)cc1NC(=O)c1cc2ccccc2cc1O | n | n | 8.4 | n | n
CCOC(=O)c1c(C)[nH]c(C(=O)COC(=O)c2oc3ccccc3c2C)c1C | n | n | 8.3 | n | n
CC1C/C(=C/c2cccn2C)C(=O)/C(=C/c2cccn2C)C1 (stereo unspecified) | n | n | n | n | n
CCS(=O)(=O)c1ccc2oc(Nc3ccc(OC)cc3)nc2c1 | n | n | n | n | n
COc1cc2[nH]c3c(Cl)ncnc3c2cc1OC | n | n | n | n | n
Cc1cc(OCC(O)CNC(C)c2ccccc2)ccc1C(C)C (stereo unspecified) | n | n | 9.2 | n | n
CCOC(=O)c1c(C)[nH]c(C(=O)CSc2ccccc2)c1C | n | n | 8.4 | n | n
COc1ccc(-c2csc(NC(=S)NC(=O)/C=C/c3ccco3)n2)cc1OC | n | n | 9.1 | x | n
Cn1c(-c2ccccc2)c(C(=O)CCl)c2ccccc21 | n | n | 12.5 | x | n
COc1ccc(C(=O)NCCc2cc3ccc(C)c(C)c3[nH]c2=O)cc1OC | n | n | n | n | n
CCCCOc1ccc(NC(=O)Cn2c(=O)ccc3c(C)cc(C)nc32)cc1 | 9.0 | n | n | n | n
SMILES | PG9 Ab binder | Rev-erbA mod | MC4R ag barr | NTR1 agonist | MC4R antagonist
Oc1c(Cl)cc(Cl)cc1/C=C/c1ccc2cccc(O)c2n1 | n | n | n | n | n
O=C1Nc2ccccc2S/C1=C/Nc1cccc(Cl)c1 | n | n | 13.2 | n | n
Cc1nc2ccccc2cc1OCc1ccccc1 | n | n | 8.5 | n | n
COC(=O)CC[C@@H](/C=C/C(=O)OC(C)(C)C)Sc1ccc(C(C)(C)C)cc1 | x | n | x | x | x
COC(=O)Nc1nc(-c2cc(Cl)ccc2Cl)cs1 | n | n | 10.3 | n | n
Cc1ccc(C(=O)Nc2ccncc2)cc1[N+](=O)[O-] | n | n | n | n | n
CCOC(=O)C1(CCCc2ccccc2)CCN(C2CCSCC2)CC1 | n | n | 9.2 | x | n
COc1ccc(C(=O)OCC(=O)N2CCCCC2)cc1[N+](=O)[O-] | n | n | n | n | n
